Source: PubChem (The Scripps Research Institute Molecular Screening Center)
HTR5A inv ctr: counter-screen for OPRM1-OPRD1 inverse agonists: human HTR5A inverse agonism. P47898. HTR5A cell line, luminescence. inhibition, % at 9.3 µM. hit rate 0.083% among 340,000. AID 504634; in the data active means inhibition mostly above about 23%, no sharp cut-off; inactive means mostly below about 18%
MC4R barr agon: agonists of human melanocortin 4 receptor (MC4R) beta-arrestin. U2OS MC4R beta-arrestin complementation, luminescence; percent of melanotan II response, DMSO zero. P32245. hit rate 0.98% among 360,000. activation, % at 8.9 µM;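 active means activation above a per-plate cutoff, the mean activation of sample wells on that plate plus 3 SD, cut at about 8% in these data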
OPRM1-OPRD1 ag: OPRM1-OPRD1 heterodimerization agonism. cells, luminescence. activation, % at 9.3 µM. hit rate 0.3% among 340,000
Target sequence (P35372 whole entry, looked up): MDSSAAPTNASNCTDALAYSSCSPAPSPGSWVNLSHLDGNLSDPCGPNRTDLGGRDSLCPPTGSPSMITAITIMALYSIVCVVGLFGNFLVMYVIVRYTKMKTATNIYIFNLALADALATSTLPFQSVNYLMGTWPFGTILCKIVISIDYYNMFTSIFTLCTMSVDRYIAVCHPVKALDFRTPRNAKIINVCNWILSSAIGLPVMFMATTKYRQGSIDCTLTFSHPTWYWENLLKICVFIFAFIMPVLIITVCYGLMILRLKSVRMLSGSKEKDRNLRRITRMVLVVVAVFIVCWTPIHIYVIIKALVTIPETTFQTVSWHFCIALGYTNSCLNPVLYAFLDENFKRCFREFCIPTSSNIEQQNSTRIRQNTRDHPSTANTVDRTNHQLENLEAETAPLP
Target sequence (P41143 whole entry, looked up): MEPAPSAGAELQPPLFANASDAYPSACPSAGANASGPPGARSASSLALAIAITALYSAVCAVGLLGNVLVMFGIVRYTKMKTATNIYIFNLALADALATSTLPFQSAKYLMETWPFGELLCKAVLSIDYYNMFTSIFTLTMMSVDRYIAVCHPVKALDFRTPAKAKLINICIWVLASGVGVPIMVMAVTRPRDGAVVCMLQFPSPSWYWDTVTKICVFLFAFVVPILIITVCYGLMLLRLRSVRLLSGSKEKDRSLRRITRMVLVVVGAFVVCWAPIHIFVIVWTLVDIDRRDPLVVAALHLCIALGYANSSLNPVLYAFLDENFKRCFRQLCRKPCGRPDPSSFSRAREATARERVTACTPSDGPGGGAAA
MC4R antagonist: antagonists of human melanocortin 4 receptor (MC4R). inhibition, % at 6.5 µM. P32245. MC4R-expressing cells, MTII-stimulated cAMP, LANCE TR-FRET. hit rate 0.48% among 360,000. AID 540295;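 active means inhibition above its plate's cutoff, the mean of tested wells on that plate plus 3 SD, cut at about 29% in these data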
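Assay system: human MC4R-expressing U2OS cells; reagent: Melanotan II stimulation of cells; dosing: 6.5 µM single dose; timing: compound 30 min, challenge 1 h, detection 1 h; signal: TR-FRET cAMP assay; replicates: one well per compound, no replicates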
HTR5A ag: counter-screen for OPRM1-OPRD1 agonists: human HTR5A agonism; HTR5A agonist assay, luminescence, cell-based; activation, % at 9.3 µM; hit rate 0.61% among 340,000; in the data active means activation mostly above about 9.5%, no sharp cut-off; inactive means mostly below about 7.6%
MOR-DOR inv ag: inverse agonist of human OPRM1-OPRD1 heterodimerization | cell-based MOR-DOR heterodimer luminescence, inverse agonism | AID 504357 | P35372+P41143 | hit rate 0.21% among 340,000 | inhibition, % at 9.3 µM; in the data active means inhibition above about 22%, passing the limit was not always enough
MOR-DOR ag conf: OPRM1-OPRD1 heterodimer agonism, confirmation; AID 504904; shares compounds with OPRM1-OPRD1 ag; cells, MOR-DOR heterodimerization, luminescence complementation; activation, % at 9.3 µM; hit rate 45% among 830
HTR5A ag counter: counter-screen for OPRM1-OPRD1 agonists: human HTR5A agonism | shares compounds with OPRM1-OPRD1 ag | HTR5A agonist counterscreen, cell luminescence | activation, % at 9.3 µM | hit rate 8% among 830 | AID 504905; in the data active means activation above about 17%
Each line names hits and unclear results; the compound was inactive in the other large screens (follow-up assays come after a bar, where shown). Sampled rows, rich in hits. Any-hit rate of the full collection: about 2.4%. Unless noted, no stated cut-off is given here; in the data, active means activation above about 18%; inactive means the rest.

Cc1ccc(Nc2nc3c(c(=O)[nH]c(=O)n3C)n2Cc2ccc(F)cc2)cc1	MC4R barr agon 8.9
c1ccc(-c2ccc(-c3cnc4n3CCCCC4)cc2)cc1	none
CC1CCN(S(=O)(=O)c2ccc3c(c2)C(=NO)c2cc(S(=O)(=O)N4CCC(C)CC4)ccc2-3)CC1	MC4R barr agon 34.1, OPRM1-OPRD1 ag 29.9 | MOR-DOR ag conf inactive | HTR5A ag counter inactive
O=S(=O)(NN=C1CCCCCC1)c1ccccc1	HTR5A ag 13
Oc1ccc(Oc2ccc3c(C(F)(F)F)cc(C(F)(F)F)nc3n2)cc1	MC4R barr agon 15, OPRM1-OPRD1 ag 20 | MOR-DOR ag conf 82 | HTR5A ag counter inactive
Cc1cc(NC(=O)c2cc(-c3ccccn3)nc3ccccc23)no1	none
Cc1ccccc1COc1cccn2c(N(C)C(=O)CCC3CCCC3)c(C)nc12	none (no result: HTR5A inv ctr, OPRM1-OPRD1 ag, HTR5A ag, MOR-DOR inv ag)
Nc1nnnn1/N=C/c1ccccc1OCc1ccc(Cl)cc1	MC4R barr agon 8.3
O=C(NCc1ccc(Cl)cc1)C1CCCN(c2ncnc3c2nc2n3CCCCC2)C1 (stereo not drawn)	HTR5A ag 13
Cc1ccc(S(=O)(=O)n2nc(OC(=O)c3c(-c4ccccc4Cl)noc3C)cc2N)cc1	none
COc1ccc(CN2CCc3c([nH]c4ccccc34)C2)c(OC)c1C	OPRM1-OPRD1 ag 69.5 | MOR-DOR ag conf 38.2 | HTR5A ag counter inactive
CCC(=O)NCCc1nc2cc(NC(=O)c3ccco3)ccc2n1C	none
COc1ccc(C(CNc2ncnc3sccc23)N(C)C)cc1OC (stereo not drawn)	OPRM1-OPRD1 ag 20.5 | MOR-DOR ag conf inactive | HTR5A ag counter 25.0
CCOC(=O)N1C/C(=C\c2ccccc2)C(=O)/C(=C/c2ccccc2)C1	none
CCCn1nc(C(=O)N(C)CC(=O)Nc2ccc(OCC)c(OCC)c2)c2ccccc2c1=O	none
Cn1c(-c2c(N)n(CCc3ccccc3)c3nc4ccccc4nc23)nc2ccccc21	OPRM1-OPRD1 ag 250.3 | MOR-DOR ag conf 235.0 | HTR5A ag counter inactive
Cc1cccc(C)c1NC(=O)CNC(=O)c1cncc(Br)c1	none
NC1=NC2(CCN(Cc3ccccc3)CC2)n2c(nc3ccccc32)N1	OPRM1-OPRD1 ag 50 | MOR-DOR ag conf 28 | HTR5A ag counter inactive
O=C(COc1ccccc1)Nc1nc2cc3c(cc2s1)OCO3	none
CCOc1ccc(/C=C/C(=O)Nc2ccc(N3CCOCC3)cc2)cc1	MC4R barr agon 8.9
COc1ccc(C[C@H]2CN3C(=NC[C@@H]3Cc3ccccc3)N2CCNC(=O)c2ccc(C)c(Br)c2)cc1	MC4R barr agon 23, OPRM1-OPRD1 ag 22 | MOR-DOR ag conf inactive | HTR5A ag counter inactive
O=C(Nc1ccc2nc3n(c(=O)c2c1)CCCCC3)C(=O)N1CCN(c2ccc(F)cc2)CC1	none
O=C(O)c1cccc(NC2=C(Cl)C(=O)c3ccccc3C2=O)c1	OPRM1-OPRD1 ag 22 | MOR-DOR ag conf inactive | HTR5A ag counter inactive
CCN(CC)c1ccc(/C=C2\C(=O)c3ccc(C(=O)O)cc3C2=O)cc1	OPRM1-OPRD1 ag 21 | MOR-DOR ag conf inactive | HTR5A ag counter inactive
COc1ccc(-c2nnc3n(CCc4ccccc4)c(=O)c4ccccc4n23)c(OC)c1	none
COc1ccc(/C=N/Nc2nc(C)cc(-c3ccccc3)n2)cc1OC	none
COc1cccc(-c2sc3ccc(OC)cc3c2-c2ccc(O)cc2)c1	none
CCN(CC)CCCN(C(=O)c1cccs1)c1nc(-c2ccc(OC)cc2)cs1	OPRM1-OPRD1 ag 51 | MOR-DOR ag conf inactive | HTR5A ag counter 27
CC(=O)NC1CC2CCCC(C1)N2Cc1ccc(C)cc1 (stereo not drawn)	HTR5A ag 14
CCCC(NCC(O)COc1ccc(-c2ccccc2)cc1)c1ccccc1 (stereo not drawn)	OPRM1-OPRD1 ag 22.0 | MOR-DOR ag conf inactive | HTR5A ag counter inactive
COCCNC(=O)/C(C#N)=C/c1c(F)cccc1Cl	none
COc1c(C(O)CC(C)C)ccc2c1C(=O)OCc1cc(C)cc(O)c1O2 (stereo not drawn)	none
COc1ccc(N=C2SC(C(=O)Nc3ccc4c(c3)OCO4)CC(=O)N2C)cc1 (stereo not drawn)	none
CN1CCN(c2ccc(NC(=O)c3ccc(-c4ccc(Br)cc4)o3)cc2)CC1	MC4R barr agon 10.9, OPRM1-OPRD1 ag 345.3, HTR5A ag 16.9 | MOR-DOR ag conf 36.5 | HTR5A ag counter inactive
CC(C)[C@H](NC(=O)c1c(F)cccc1F)C(=O)Nc1cccc(Br)c1	MC4R barr agon 8.6, OPRM1-OPRD1 ag 22 | MOR-DOR ag conf inactive | HTR5A ag counter inactive
O=Cc1[nH]c2ccccc2c1N(C(=O)CCl)c1ccc([N+](=O)[O-])cc1	none
COC(=O)c1sc2ncccc2c1OCc1c(Cl)cccc1Cl	MC4R barr agon 20
COc1ccc(S(=O)(=O)n2cccc2)cc1	none (no result: HTR5A inv ctr, OPRM1-OPRD1 ag, HTR5A ag, MOR-DOR inv ag)
COc1ccc(C(CNc2ncnc3sc(C)c(C)c23)N(C)C)cc1 (stereo not drawn)	OPRM1-OPRD1 ag 102.0 | MOR-DOR ag conf 67.9 | HTR5A ag counter inactive
Cc1ccc2c(c1)c1c(n2CC(O)CNC(CO)(CO)CO)CCCC1 (stereo not drawn)	none
CN1CCc2c(sc(/N=C/c3c[nH]c4ccccc34)c2C#N)C1	none (no result: HTR5A inv ctr, OPRM1-OPRD1 ag, HTR5A ag, MOR-DOR inv ag)
COC(=O)c1ccc(C(=S)NCC2(N(C)C)CCCCC2)cc1	OPRM1-OPRD1 ag 37.3 | MOR-DOR ag conf inactive | HTR5A ag counter 70.0
O=C(CN1C(=O)C2C3CCC(C3)C2C1=O)OCC(=O)c1ccccc1 (stereo not drawn)	none
COc1ccc2c(Cl)c(-c3nnc4n3CCCCC4)sc2c1	OPRM1-OPRD1 ag 80.9 | MOR-DOR ag conf inactive | HTR5A ag counter inactive
CN(C(=O)c1cccc(NC(=O)Cc2ccc(NC(=O)C3CCCN(C(=O)CCc4ccccc4)C3)cc2)c1)C1CCCC1 (stereo not drawn)	none
N#CCn1c2ccccc2c2nc3ccccc3nc21	none
Cc1cccc(NC(=S)NC(=O)CCc2ccccc2)c1	OPRM1-OPRD1 ag 18.1 | MOR-DOR ag conf 351.9 | HTR5A ag counter inactive
Cc1ccc(C)c(N2CCN(C(=S)Nc3ccc4nc(N5CCN(C)CC5)cc(C)c4c3)CC2)c1	OPRM1-OPRD1 ag 18.3 | MOR-DOR ag conf 21.6 | HTR5A ag counter inactive
COc1cccc(CN(C)C(=O)c2cccc(NC(=O)CC3SC(N4CCCCC4)=NC3=O)c2)c1OC (stereo not drawn)	none
CC1(C)Cc2c(cnn2-c2ccc(F)cc2)C(NC(=O)C2CCC2)C1 (stereo not drawn)	none
Cn1c(=O)[nH]c(=O)c2c1nc(NCCCO)n2Cc1ccc(F)cc1	none
O=C(CCl)N(CCCNC(=O)C(F)(F)F)c1ccc([N+](=O)[O-])cc1	MC4R barr agon 12.9, OPRM1-OPRD1 ag 18.4 | MOR-DOR ag conf 27.5 | HTR5A ag counter 29.0
Cc1onc(-c2ccccc2Cl)c1C(=O)Nc1ccccc1O	none
O=C(COC(=O)c1ccc(O)cc1)Nc1ccccc1[N+](=O)[O-]	none
COc1ccccc1CN1CCN(C(CC(C)C)c2nnnn2Cc2cccs2)CC1 (stereo not drawn)	OPRM1-OPRD1 ag 45.6 | MOR-DOR ag conf 62.9 | HTR5A ag counter inactive
CCC(CC)C(=O)Nc1nnc(S(=O)(=O)N2c3ccccc3CC2C)s1 (stereo not drawn)	none
